From ChEMBL document CHEMBL1154198, “Chemical genetics of Plasmodium falciparum” (Nature, 2010)

Tests used:
Plasmodium falciparum [1] = assay: ST_JUDE: Cytotoxicity against Plasmodium falciparum V1/S; format: functional, organism-based
[2] = ST_JUDE: Cytotoxicity using luciferase to measure ATP as an indicator of the viability of human epithelial embryonic kidney cells (HEK293); format: toxicity, cell-based
Plasmodium falciparum [3] = assay: ST_JUDE: Cytotoxicity against Plasmodium falciparum D10 transfected with yeast DHOD; format: functional, organism-based
Plasmodium falciparum [4] = assay: ST_JUDE: Cytotoxicity against Plasmodium falciparum SB-A6; format: functional, organism-based
[5] = ST_JUDE: Cytotoxicity using luciferase to measure ATP as an indicator of the viability of human epithelial hepatocellular carcinoma cells (HepG2); format: toxicity, cell-based
Plasmodium falciparum [6] = assay: ST_JUDE: Cytotoxicity against Plasmodium falciparum W2; format: functional, organism-based
Toxoplasma gondii = assay: ST_JUDE: Growth inhibition of to Toxoplasma gondii, in human U-2OS cells, as measured by luciferase.; format: functional, organism-based; conditions: RH, U2OS
Method in brief: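 T. gondii parasites engineered to express luciferase; drug sensitivity read by luminescence.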

Plasmodium falciparum [7] = assay: ST_JUDE: Plasmodium falciparum 3D7 EC50 (uM) as measured by SYBR green dye; format: functional, organism-based
[8] = ST_JUDE: Cytotoxicity using luciferase to measure ATP as an indicator of the viability of human foreskin fibroblast cells (BJ); format: toxicity, cell-based
Plasmodium falciparum [9] = assay: ST_JUDE: Cytotoxicity against Plasmodium falciparum K1; format: functional, organism-based
Method in brief: (§1)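 Asexual P. falciparum grown in human erythrocytes, exposed to compounds for 72 h, and growth read as the DNA quantity in treated versus control cultures. Dose-response run at 12 concentrations from 10 μM to 5 nM.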

Plasmodium falciparum [10] = assay: ST_JUDE: Cytotoxicity against Plasmodium falciparum Dd2; format: functional, organism-based
Plasmodium falciparum [11] = assay: ST_JUDE: Plasmodium falciparum K1 EC50 (uM) as measured by SYBR green dye; format: functional, organism-based
[12] = ST_JUDE: Cytotoxicity using luciferase to measure ATP as an indicator of the viability of human Burkitt''s lymphoma lymphoblast cells (Raji); format: toxicity, cell-based
Leishmania major = assay: ST_JUDE: Cytotoxicity using Alamar Blue to measure viability of Leishmania major; format: functional, organism-based
Method in brief: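 L. major promastigotes; drug susceptibility read with Alamar Blue.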

Plasmodium falciparum [13] = assay: ST_JUDE: Cytotoxicity against Plasmodium falciparum 3D7; format: functional, organism-based; method in brief: as §1
Trypanosoma brucei = assay: ST_JUDE: Cytotoxicity using luciferase to measure ATP as an indicator of the viability of Trypanosoma brucei; format: functional, organism-based

Row | Structure (SMILES) | EC50 (Plasmodium falciparum [1]) | EC50 [2] | EC50 (Plasmodium falciparum [3]) | EC50 (Plasmodium falciparum [4]) | EC50 [5] | EC50 (Plasmodium falciparum [6]) | EC50 (Toxoplasma gondii) | EC50 (Plasmodium falciparum [7]) | EC50 [8] | EC50 (Plasmodium falciparum [9]) | EC50 (Plasmodium falciparum [10]) | EC50 (Plasmodium falciparum [11]) | EC50 [12] | EC50 (Leishmania major) | EC50 (Plasmodium falciparum [13]) | EC50 (Trypanosoma brucei)
1 | CO/C(O)=C1\C(C)=NC2=C(C(=O)CC(c3ccc(OC)c(OC)c3)C2)C1c1ccccc1F (stereo not given) | 911 nM | > 44800 nM | 746 nM | 556 nM | > 44800 nM | 296 nM | > 24500 nM | 504 nM | > 44800 nM | 412 nM | 766 nM | 433 nM | > 44800 nM | > 19200 nM | 427 nM | > 42900 nM
2 | Cc1ccc2c(c1)N(C)/C(=C/c1sc3ccccc3[n+]1CCO)S2 | 546 nM | > 19300 nM | 362 nM | 514 nM | > 19300 nM | 432 nM | > 10600 nM | 1580 nM | > 19300 nM | 420 nM | 341 nM | 440 nM | 2100 nM | > 8280 nM | 320 nM | 6040 nM
3 | CCN(CC)CCCOC(=O)c1c(C)oc2cc3c(C(=O)OCCCN(CC)CC)c(C)oc3cc12 | > 9980 nM | 29200 nM | 1730 nM | 537 nM | 4710 nM | 790 nM | 10900 nM | 538 nM | > 38900 nM | 2890 nM | 273 nM | 1270 nM | 23700 nM | > 16600 nM | 2140 nM | 5220 nM
4 | CCOC(=O)C1(Cc2ccccc2)CCN(Cc2cccc(OC)c2O)CC1 | 908 nM | > 37000 nM | 2550 nM | 3000 nM | > 37000 nM | 1430 nM | > 20300 nM | 2290 nM | > 37000 nM | 645 nM | 1760 nM | 1050 nM | > 37000 nM | > 15800 nM | 1490 nM | 30900 nM
5 | CO/C(O)=C1\C(C)=NC2=C(C(=O)CC(c3ccc(OC)c(OC)c3)C2)C1c1ccccc1C (stereo not given) | 254 nM | > 41400 nM | 196 nM | 176 nM | > 41400 nM | 225 nM | > 22700 nM | 424 nM | > 41400 nM | 220 nM | 577 nM | 117 nM | > 41400 nM | > 17700 nM | 309 nM | 17000 nM
